# Assays:
# SU-DHL-6 flank tumors = assay: SU-DHL-6 xenograft; assay type: in vivo
# How it was run: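 Female SCID mice, 8–10 weeks old. 2 × 10^6 SU-DHL-6 cells, washed in ice-cold PBS and mixed 1:1 with matrigel, injected s.c. into the right flank. At 60 mm3, mice pair-matched to vehicle (sterile water, 5.2% tween-80, 5.2% PEG-400) or 20 mg/kg test compound i.p. daily for 5 days. Weight and tumor volume measured twice weekly; mean ± SEM, n=8.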
# [1] = Single-dose maximum tolerated dose study; assay type: in vivo; settings: for tolerability, single dose: five female CD-1 mice
# OCI-Ly3 cells = assay: Polysome profiling; assay type: cell-based; settings: OCI-Ly3, 2 μM elatol
# [2] = test system: normal human peripheral-blood mononuclear cells; assay: Potency against normal peripheral-blood mononuclear cells; assay type: cell-based; settings: Fig. S1B
# OCI-Ly3 xenograft = assay: OCI-Ly3 xenograft; assay type: in vivo
# How it was run: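 Female SCID mice, 8–10 weeks old. 10 × 10^6 OCI-Ly3 cells, washed in ice-cold PBS and mixed 1:1 with matrigel, implanted s.c. in the flank. Tumors dissected at 500 mm3, dissociated, and 1 × 10^6 serially transplanted cells implanted s.c. At ≥50 mm3, mice pair-matched to vehicle or 40 mg/kg i.p. twice weekly. Weight and tumor volume monitored twice weekly; n=8; two-way ANOVA.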
# DLBCL cell lines = assay: Proliferation assay; assay type: cell-based; settings: three DLBCL cell lines, single elatol treatment
# How it was run: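 Three DLBCL lines seeded on day 0 and given a single dose of DMSO vehicle or test compound at indicated concentrations. Viable cells counted daily by trypan blue exclusion. Mean ± SEM, n=3.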
# eIF4A1-K238E = eIF4A1-K238E (Homo sapiens, UniProt P60842, K238E); assay: Malachite green ATP hydrolysis assay, eIF4A1-K238E mutant; assay type: biochemical
# How it was run: (§1)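 Malachite green ATPase run at 37 °C for 1 h. eIF4A1 wild-type, K82R (500 nM) or K238E (500 nM) in 20 mM MES-NaOH pH 6.0, 100 mM potassium acetate, 2.5 mM MgCl2, 1% glycerol, 1 mM DTT. ATP gradient 0–2 mM. Aliquot mixed with 9.3 µM malachite green, 53 mM ammonium molybdate, 1 M HCl, 0.04% Tween 20. Mean ± SEM, n=3.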
# DDX39A = DDX39A (Homo sapiens, UniProt O00148); assay: Malachite green ATP hydrolysis counter-screen, DDX39A; assay type: biochemical
# p97 = p97 (Homo sapiens, UniProt P55072); assay: Malachite green ATP hydrolysis counter-screen, p97; assay type: biochemical
# eIF4A1 helicase activity = eIF4A1 helicase activity (Homo sapiens, UniProt P60842); assay: Fluorescence-based helicase assay; assay type: biochemical; settings: cell-free, RNA unwinding de-quenching
# eIF4A1 [3] = target: T1, eIF4A1 (Homo sapiens, UniProt P60842); assay: Malachite green ATP hydrolysis assay, wildtype eIF4A1; assay type: biochemical
# How it was run: as §1
# SNU-398 [4] = assay: Western blot in SNU-398 cells; assay type: cell-based; settings: 16 hours
# Atf4−/− and WT MEFs = assay: Viability; assay type: cell-based, Murine; settings: Mus musculus, 72 h, read-out: IC50, viability, Atf4−/− MEFs, 72 hour
# [5] = test system: primary chronic lymphocytic leukemia (CLL) cells; assay: OPP labeling in primary CLL patient cells; assay type: cell-based
# eIF4A1 [6] = target: T1, eIF4A1; assay: Isothermal titration calorimetry; assay type: binding
# How it was run: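 eIF4A dialysed 12 h against 20 mM MES-KOH pH 6.0, 10 mM potassium acetate, 2.5 mM MgCl2, 1% glycerol, 1 mM DTT. Protein was matched to 2% DMSO, degassed and placed in the cell. 12–20 injections of 0.2 mM test compound in the same buffer, every 200 s over 3000 s. Peaks integrated to 75 s post-injection and fit to an independent binding model. Replicates run at 25 and 10 µM eIF4A.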
# HEK-293 cells = assay: Dual-luciferase reporter assay; assay type: cell-based; settings: eight-hour treatment
# How it was run: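 HEK-293 cells (7 × 10^5) transfected with 400 ng of a dual-luciferase plasmid using Lipofectamine 3000. Treated 36 h after transfection for 8 h, then lysed with a dual-luciferase kit and read in triplicate. Luciferase units normalized to DMSO-treated cells; mean ± SEM, n=3.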
# DDX3 = DDX3 (Homo sapiens, UniProt O00571); assay: Malachite green ATP hydrolysis counter-screen, DDX3; assay type: biochemical
# [7] = Tolerability in non-tumor bearing SCID mice; assay type: in vivo; settings: for tolerability: non-tumor bearing SCID mice
# How it was run: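 Non-tumor-bearing female SCID mice, 8–10 weeks old, dosed i.p. daily for 5 days at 10, 20 or 30 mg/kg and monitored for weight and activity. Complete blood counts (white blood cells, hemoglobin, platelets) measured on a Hemavet950. For 20 mg/kg: mean ± SEM, n=17 vehicle and 7 treated.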
# SNU-398 [8] = assay: Viability assay in SNU-398 cells; assay type: cell-based
# [9] = test system: protein synthesis in DLBCL cells; assay: O-propargyl puromycin; assay type: cell-based; settings: concentrations relative to LD50, 4, 16 or 24 hours
# How it was run: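 DLBCL cells treated 4, 16 or 24 h with test compound, silvestrol or carboplatin, at concentrations scaled to each agent's LD50. Cells pulsed with O-propargyl puromycin, washed twice in PBS and click-labelled with Alexa-488 azide. Flow cytometry gave mean fluorescence on live-gated cells, normalised to DMSO. Mean ± SEM, n=3; unpaired two-tailed t-tests with Benjamini–Krieger–Yekutieli correction.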
# DDX17 = DDX17 (Homo sapiens, UniProt Q92841); assay: Malachite green ATP hydrolysis counter-screen, DDX17; assay type: biochemical
# OCI-Ly3 = assay: Protein; assay type: cell-based; settings: OCI-Ly3, Fig. S3D
# T1 sequence (P60842 whole entry): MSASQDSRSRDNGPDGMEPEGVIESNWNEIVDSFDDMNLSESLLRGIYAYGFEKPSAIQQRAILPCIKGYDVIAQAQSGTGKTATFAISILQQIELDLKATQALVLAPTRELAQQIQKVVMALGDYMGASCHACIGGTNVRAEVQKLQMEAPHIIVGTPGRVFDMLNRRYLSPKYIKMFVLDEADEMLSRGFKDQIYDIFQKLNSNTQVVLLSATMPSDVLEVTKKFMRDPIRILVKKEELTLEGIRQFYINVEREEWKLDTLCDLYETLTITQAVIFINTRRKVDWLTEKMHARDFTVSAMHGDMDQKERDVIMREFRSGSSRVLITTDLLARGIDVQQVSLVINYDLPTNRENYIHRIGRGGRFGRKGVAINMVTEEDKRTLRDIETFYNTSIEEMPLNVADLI
# Chain of DDX17 (Q92841 whole entry, species assumed): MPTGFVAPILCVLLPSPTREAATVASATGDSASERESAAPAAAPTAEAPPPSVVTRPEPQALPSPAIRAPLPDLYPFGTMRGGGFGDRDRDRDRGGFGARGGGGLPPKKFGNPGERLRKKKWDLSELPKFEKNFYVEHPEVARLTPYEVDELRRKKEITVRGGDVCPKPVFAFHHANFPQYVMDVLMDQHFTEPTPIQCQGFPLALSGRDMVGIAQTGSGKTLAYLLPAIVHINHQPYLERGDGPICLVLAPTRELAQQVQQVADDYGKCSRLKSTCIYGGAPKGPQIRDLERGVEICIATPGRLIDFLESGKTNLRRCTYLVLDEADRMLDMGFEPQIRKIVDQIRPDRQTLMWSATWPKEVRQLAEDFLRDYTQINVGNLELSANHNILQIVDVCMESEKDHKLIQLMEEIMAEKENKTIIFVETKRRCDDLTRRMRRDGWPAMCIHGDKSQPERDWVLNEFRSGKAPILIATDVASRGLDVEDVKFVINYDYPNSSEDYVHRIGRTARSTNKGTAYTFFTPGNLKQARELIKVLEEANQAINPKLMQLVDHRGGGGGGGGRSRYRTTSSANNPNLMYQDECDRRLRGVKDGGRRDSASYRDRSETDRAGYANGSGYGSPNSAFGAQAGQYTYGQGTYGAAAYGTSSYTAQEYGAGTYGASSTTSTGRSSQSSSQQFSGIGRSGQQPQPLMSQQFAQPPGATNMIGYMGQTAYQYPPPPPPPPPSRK
# Chain of eIF4A1 helicase activity (P60842 whole entry): as the sequence (P60842 whole entry) above
# Chain of DDX3 (O00571 whole entry, species assumed): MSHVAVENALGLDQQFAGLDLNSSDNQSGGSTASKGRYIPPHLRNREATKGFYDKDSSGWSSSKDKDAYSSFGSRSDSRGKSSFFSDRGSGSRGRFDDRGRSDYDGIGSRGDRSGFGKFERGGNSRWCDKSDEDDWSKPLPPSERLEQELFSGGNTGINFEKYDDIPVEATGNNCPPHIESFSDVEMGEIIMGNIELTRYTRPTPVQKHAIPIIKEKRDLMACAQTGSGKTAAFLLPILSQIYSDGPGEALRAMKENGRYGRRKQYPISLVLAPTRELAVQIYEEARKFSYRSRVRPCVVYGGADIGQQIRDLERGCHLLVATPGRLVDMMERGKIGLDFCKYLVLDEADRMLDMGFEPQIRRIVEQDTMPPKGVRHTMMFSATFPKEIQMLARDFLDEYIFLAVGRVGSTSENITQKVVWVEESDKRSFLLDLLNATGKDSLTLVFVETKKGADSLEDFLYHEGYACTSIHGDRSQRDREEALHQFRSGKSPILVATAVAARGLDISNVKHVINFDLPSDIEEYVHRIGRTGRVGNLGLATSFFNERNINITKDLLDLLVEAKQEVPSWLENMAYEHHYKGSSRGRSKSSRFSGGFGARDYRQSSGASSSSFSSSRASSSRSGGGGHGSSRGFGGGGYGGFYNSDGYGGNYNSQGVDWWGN
# Chain of DDX39A (O00148 whole entry, species assumed): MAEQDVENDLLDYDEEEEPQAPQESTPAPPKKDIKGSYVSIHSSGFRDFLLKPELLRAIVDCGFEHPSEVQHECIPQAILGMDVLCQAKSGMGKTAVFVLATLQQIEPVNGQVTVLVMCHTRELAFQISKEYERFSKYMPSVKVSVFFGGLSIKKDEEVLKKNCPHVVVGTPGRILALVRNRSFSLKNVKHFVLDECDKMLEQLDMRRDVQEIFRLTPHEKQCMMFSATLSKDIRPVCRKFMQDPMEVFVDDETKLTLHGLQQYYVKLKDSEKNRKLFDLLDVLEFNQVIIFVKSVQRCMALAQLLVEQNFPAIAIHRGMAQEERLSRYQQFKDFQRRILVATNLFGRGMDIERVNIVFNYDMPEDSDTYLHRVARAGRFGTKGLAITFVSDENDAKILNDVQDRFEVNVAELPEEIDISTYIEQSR
# Chain of p97 (P55072 whole entry): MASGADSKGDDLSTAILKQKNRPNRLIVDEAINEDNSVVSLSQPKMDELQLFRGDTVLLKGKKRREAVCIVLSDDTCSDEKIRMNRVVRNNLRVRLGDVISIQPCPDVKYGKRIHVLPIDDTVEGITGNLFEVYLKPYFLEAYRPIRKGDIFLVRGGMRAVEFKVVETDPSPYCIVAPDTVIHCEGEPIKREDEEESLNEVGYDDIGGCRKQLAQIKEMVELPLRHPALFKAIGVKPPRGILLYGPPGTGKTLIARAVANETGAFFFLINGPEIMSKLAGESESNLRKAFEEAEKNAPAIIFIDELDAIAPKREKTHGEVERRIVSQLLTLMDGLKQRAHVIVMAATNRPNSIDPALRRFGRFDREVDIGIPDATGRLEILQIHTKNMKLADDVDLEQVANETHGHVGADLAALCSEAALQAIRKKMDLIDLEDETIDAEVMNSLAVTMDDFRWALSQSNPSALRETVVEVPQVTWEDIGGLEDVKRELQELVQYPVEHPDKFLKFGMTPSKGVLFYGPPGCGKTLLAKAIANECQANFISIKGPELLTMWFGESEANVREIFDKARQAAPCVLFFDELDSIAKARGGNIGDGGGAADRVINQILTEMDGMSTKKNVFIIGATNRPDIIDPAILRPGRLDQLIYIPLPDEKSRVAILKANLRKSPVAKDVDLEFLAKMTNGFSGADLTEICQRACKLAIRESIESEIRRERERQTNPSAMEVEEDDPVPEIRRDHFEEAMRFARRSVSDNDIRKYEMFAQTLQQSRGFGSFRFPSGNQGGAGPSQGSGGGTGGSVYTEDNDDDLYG
# Chain of eIF4A1-K238E (P60842 whole entry K238E): as the sequence (P60842 whole entry) above, with K238E counted along it
structure (smiles),measurement,setting,value
C=C1C[C@H](O)[C@H](Br)C(C)(C)[C@@]12CCC(C)=C(Cl)C2 [elatol],time tumor growth was halted from the start of treatment,"SU-DHL-6 flank tumors; 20 mg/kg i.p. daily for 5 days, one cycle",12 days
same,tolerability in tumor-bearing mice,"SU-DHL-6 flank tumors; 20 mg/kg i.p. daily, first five-day cycle",weight loss and overt signs of toxicity
same,"tolerability, single dose",[1]; 50 mg/kg single i.p. dose,tolerated 50 mg/kg without issue
same,"tolerability, single dose",[1]; 65 mg/kg single i.p. dose,tolerated 65 mg/kg without issue
same,mice dying or moribund requiring sacrifice,"[1]; 80 mg/kg single i.p. dose, within five days",3/5
same,"mortality, single dose","[1]; 100 mg/kg single i.p. dose, within five days",all five animals in group 2 died
same,tolerated dose relative to silvestrol,"[1]; CD-1, SCID, mouse, in vivo, 14 days",~ 100 x
same,polysome translation,OCI-Ly3 cells; 16 hours,complete elimination of polysome translation
same,polysome translation,OCI-Ly3 cells; two-hour treatment,moderately reduced polysome translation
same,potency against normal PBMC relative to tumor lines,[2],less potent
same,tolerability in tumor-bearing mice,OCI-Ly3 xenograft; 40 mg/kg i.p. twice per week,well-tolerated
same,tumor growth compared to vehicle-treated controls,"OCI-Ly3 xenograft; 40 mg/kg i.p. twice per week, p=0.0117",significant reduction of tumor growth
same,tolerability in tumor-bearing mice,"OCI-Ly3 xenograft; single dose at 65 mg/kg, OCI-Ly3 engrafted SCID mice",morbidity and weight loss
same,effect on proliferation,DLBCL cell lines,completely halted proliferation
same,IC50,eIF4A1-K238E,34.2 ± 12.8 µM
same,activity against ATP hydrolysis by DDX39A,DDX39A,no activity
same,activity against ATP hydrolysis by p97,p97,no activity
same,effect on eIF4A1 helicase activity,eIF4A1 helicase activity,inhibition
same,IC50,eIF4A1 [3],16.4 µM
same,activity against mTORC1 targets (phosphorylation of S6 and 4EBP1),"SNU-398 [4]; 200 nM rapamycin, 100 nM silvestrol, 1 μM elatol",no activity
same,ATF4 expression,"SNU-398 [4]; SNU-398, 1 μM elatol",induced expression of the transcription factor ATF4
same,IC50,Atf4−/− and WT MEFs,2.79 µM
same,protein translation measured by OPP labeling,[5]; primary CLL cells stimulated with anti IgM,significantly reduced protein translation
same,OPP labeling,"[5]; unstimulated primary CLL cells, or non-malignant T-cells",did not significantly inhibit OPP labeling
same,Kd,eIF4A1 [6],1.98 ± 0.31 µM
same,cap-dependent versus IRES driven luciferase expression,HEK-293 cells,down-regulated cap-dependent protein translation more strongly than cap-independent IRES driven expression
same,activity against ATP hydrolysis by DDX3,DDX3,no activity
same,tolerability,[7]; 10 mg/kg daily x 5 days i.p.,neither 10 mg/kg nor 20 mg/kg resulted in signs of toxicity
same,Day 5 complete blood counts versus vehicle,[7]; 20 mg/kg daily for 5 days,no differences
same,tolerability,[7]; 20 mg/kg daily x 5 days i.p.,neither 10 mg/kg nor 20 mg/kg resulted in signs of toxicity
same,tolerability,"[7]; 30 mg/kg daily i.p., stopped after three days",weight loss and reduced animal activity
same,type of effect on SNU-398 cells,SNU-398 [8]; 72-hour treatment,highly cytotoxic
same,LD50,"SNU-398 [8]; SNU-398, 72-hour treatment",219 nM
same,protein synthesis measured by incorporation of OPP,[9],global decline of protein synthesis
same,activity against ATP hydrolysis by DDX17,DDX17,no activity
same,concentration at which mRNA reductions become significant,OCI-Ly3,500 to 1000 nM
same,concentration at which protein-expression changes begin,OCI-Ly3,100 nM

# Reference: article PMC6500731 (Clinical cancer research : an official journal of the …, 2018)
